Results published in ChEMBL document CHEMBL4715813, “Allicin-inspired pyridyl disulfides as antimicrobial agents for multidrug-resistant Staphylococcus aureus” (Eur J Med Chem, 2018).
≈ marks a conversion by molar mass, not a printed value. Calls of active or inactive are those of the source. The calls are words filed in the database; no cut-off is given here.

Key:
[1] = test system: Staphylococcus aureus; assay: Antibacterial activity against linezolid-resistant Staphylococcus aureus assessed as bacterial growth inhibition incubated for 20 hrs by broth dilution method; format: functional
Procedure, shortened: (§1)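 Broth microdilution: 0.5 McFarland suspension from an overnight culture, diluted 1:100 in cation-adjusted Mueller Hinton broth (CAMHB), given serial dilutions of test agent for 20 h at 37 °C. MIC is the lowest concentration with no visible growth.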

[2] = test system: Staphylococcus aureus; assay: Ratio of MBC to MIC against methicillin-resistant Staphylococcus aureus ATCC 43300; format: functional
Procedure, shortened: (§2)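 For MBC, 5 μL from each well was spotted on agar and incubated overnight; MBC is the lowest concentration with no visible growth. Ratio taken as MBC over MIC.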

[3] = test system: Escherichia coli; assay: Antibacterial activity against beta-lactam resistant Escherichia coli BAA 2326 assessed as zone of inhibition by disc diffusion method; format: functional
[4] = test system: Staphylococcus aureus; assay: Antibacterial activity against hospital acquired methicillin-resistant Staphylococcus aureus ATCC 43300 assessed as zone of inhibition by disc diffusion method; format: functional
[5] = test system: Enterococcus faecalis; assay: Antibacterial activity against vancomycin-susceptible Enterococcus faecalis ATCC 29212 assessed as zone of inhibition by disc diffusion method; format: functional
[6] = test system: Staphylococcus aureus; assay: Bactericidal activity against heterogeneous vancomycin-intermediate Staphylococcus aureus Mu3 ATCC 700698 assessed as bacterial killing incubated for over night; format: functional; procedure, shortened: as §2
[7] = test system: Staphylococcus aureus; assay: Antibacterial activity against methicillin-susceptible Staphylococcus aureus ATCC 25923 assessed as bacterial growth inhibition incubated for 20 hrs by broth dilution method; format: functional; procedure, shortened: as §1
[8] = test system: Acinetobacter baumannii; assay: Antibacterial activity against Acinetobacter baumannii ATCC 19606 assessed as zone of inhibition by disc diffusion method; format: functional
[9] = test system: Staphylococcus aureus; assay: Bactericidal activity against methicillin-susceptible Staphylococcus aureus ATCC 25923 assessed as bacterial killing incubated for over night; format: functional
Procedure, shortened: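 5 μL from each well was spotted on agar and incubated overnight. MBC was taken as the lowest concentration with no visible growth.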

[10] = test system: Staphylococcus aureus; assay: Antibacterial activity against methicillin-susceptible Staphylococcus aureus ATCC 25923 in presence of 0.05% v/v albumin; format: functional
[11] = test system: Acinetobacter baumannii; assay: Antibacterial activity against multidrug-resistant Acinetobacter baumannii BAA 1605 assessed as zone of inhibition by disc diffusion method; format: functional
[12] = test system: Staphylococcus aureus; assay: Ratio of MBC to MIC against vancomycin-intermediate resistant Staphylococcus aureus Mu50 ATCC 700699; format: functional; procedure, shortened: as §2
[13] = test system: Enterobacter cloacae; assay: Antibacterial activity against Enterobacter cloacae ATCC 23355 assessed as zone of inhibition by disc diffusion method; format: functional
[14] = test system: Staphylococcus aureus; assay: Bactericidal activity against methicillin-resistant Staphylococcus aureus ATCC 43300 assessed as bacterial killing incubated for over night; format: functional; procedure, shortened: as §2
[15] = test system: Staphylococcus aureus; assay: Antibacterial activity against vancomycin-intermediate Staphylococcus aureus clinical isolate 12 assessed as bacterial growth inhibition after 20 hrs by broth microdilution assay; format: functional; procedure, shortened: as §1
[16] = test system: Staphylococcus aureus; assay: Antibacterial activity against methicillin-susceptible Staphylococcus aureus ATCC 25923 in presence of glutathione; format: functional
Procedure, shortened: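 Broth microdilution MIC: a 0.5 McFarland suspension from overnight culture was diluted 1:100 in cation-adjusted Mueller Hinton broth supplemented with glutathione 100 μM. It was exposed to serial dilutions for 20 h at 37 °C. MIC was taken as the lowest concentration with no visible growth.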

[17] = test system: Staphylococcus aureus; assay: Antibacterial activity against heterogeneous vancomycin-intermediate Staphylococcus aureus Mu3 ATCC 700698 assessed as bacterial growth inhibition incubated for 20 hrs by broth dilution method; format: functional; procedure, shortened: as §1
[18] = test system: Enterococcus faecium; assay: Antibacterial activity against vancomycin-resistant Enterococcus faecium ATCC 700221 assessed as zone of inhibition by disc diffusion method; format: functional
[19] = test system: Staphylococcus aureus; assay: Antibacterial activity against methicillin-susceptible Staphylococcus aureus ATCC 25923 assessed as zone of inhibition by disc diffusion method; format: functional
[20] = test system: Staphylococcus aureus; assay: Antibacterial activity against vancomycin-intermediate resistant Staphylococcus aureus Mu50 ATCC 700699 assessed as bacterial growth inhibition incubated for 20 hrs by broth dilution method; format: functional; procedure, shortened: as §1
[21] = test system: Staphylococcus aureus; assay: Bactericidal activity against vancomycin-intermediate resistant Staphylococcus aureus Mu50 ATCC 700699 assessed as bacterial killing incubated for over night; format: functional; procedure, shortened: as §2
[22] = test system: Staphylococcus aureus; assay: Antibacterial activity against methicillin-susceptible Staphylococcus aureus ATCC 25923 in presence of 10% v/v serum; format: functional
[23] = test system: Staphylococcus aureus; assay: Antibacterial activity against vancomycin-resistant Staphylococcus aureus HIP11714 assessed as inhibition of bacterial growth incubated for 20 hrs by broth microdilution method; format: functional; settings: HIP11714, 20 h; procedure, shortened: as §1
[24] = test system: Staphylococcus aureus; assay: Ration of MBC to MIC against Vancomycin-resistant Staphylococcus aureus HIP11714; format: functional; procedure, shortened: as §2
[25] = test system: Staphylococcus epidermidis; assay: Antibacterial activity against Staphylococcus epidermidis ATCC 14990 assessed as zone of inhibition by disc diffusion method; format: functional
[26] = test system: Bacillus anthracis; assay: Antibacterial activity against Bacillus anthracis Sterne 34F2 assessed as zone of inhibition by disc diffusion method; format: functional
[27] = test system: Staphylococcus aureus; assay: Antibacterial activity against vancomycin-resistant Staphylococcus aureus clinical isolate 10 assessed as bacterial growth inhibition after 20 hrs by broth microdilution assay; format: functional; procedure, shortened: as §1
[28] = test system: Klebsiella pneumoniae; assay: Antibacterial activity against multidrug-resistant Klebsiella pneumoniae ATCC 700603 assessed as zone of inhibition by disc diffusion method; format: functional
[29] = test system: Staphylococcus aureus; assay: Antibacterial activity against methicillin-susceptible Staphylococcus aureus ATCC 25923 in presence of 5% v/v serum; format: functional
[30] = test system: Pseudomonas aeruginosa; assay: Antibacterial activity against Pseudomonas aeruginosa ATCC 15422 assessed as zone of inhibition by disc diffusion method; format: functional
[31] = test system: Staphylococcus aureus; assay: Antibacterial activity against methicillin-resistant Staphylococcus aureus ATCC 43300 assessed as bacterial growth inhibition incubated for 20 hrs by broth dilution method; format: functional; procedure, shortened: as §1
[32] = test system: Staphylococcus aureus; assay: Ratio of MBC to MIC against methicillin-susceptible Staphylococcus aureus ATCC 25923; format: functional; procedure, shortened: as §2
[33] = test system: Staphylococcus aureus; assay: Ratio of MBC to MIC against heterogeneous vancomycin-intermediate Staphylococcus aureus Mu3 ATCC 700698; format: functional; procedure, shortened: as §2
[34] = test system: Staphylococcus aureus; assay: Bactericidal activity against Vancomycin-resistant Staphylococcus aureus HIP11714 assessed as bacterial killing incubated for over night; format: functional; procedure, shortened: as §2
[35] = test system: Staphylococcus aureus; assay: Induction of intracellular oxidant species generation in Staphylococcus aureus ATCC 25923 by DCFH-DA dye based fluorescence assay; format: functional, organism-based
Procedure, shortened: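 OD600 1.5 suspension of S. aureus […] in HBSS given agent (from 2 or 10 mM stock), DMSO or water, then DCFH diacetate from a 100 μM stock in DMSO. Intracellular oxidation read by fluorescence (ex 485, em 535 nm).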

[36] = test system: Staphylococcus aureus; assay: Induction of intracellular oxidant species generation in Staphylococcus aureus ATCC 25923 after 1 hr by colorimetric based NBT assay; format: functional, organism-based
Procedure, shortened: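 Cells at OD600 1.5 in HBSS mixed with 1 mg/mL aqueous NBT and agent (added from 2 mM stock) or DMSO/water, shaken for 1 h at 37 °C. Stopped with 0.1 M HCl and centrifuged; pellet formazan solubilized in DMSO/KOH/HBSS and read at OD560.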

[37] = test system: Staphylococcus aureus; assay: Antibacterial activity against vancomycin-resistant Staphylococcus aureus HIP11714 assessed as zone of inhibition by disc diffusion method; format: functional
[38] = test system: Staphylococcus aureus; assay: Antibacterial activity against heterogeneous vancomycin-intermediate resistant Staphylococcus aureus Mu3 ATCC 700698 assessed as zone of inhibition by disc diffusion method; format: functional
[39] = test system: Staphylococcus aureus; assay: Antibacterial activity against vancomycin-intermediate resistant Staphylococcus aureus Mu50 ATCC 700699 assessed as zone of inhibition by disc diffusion method; format: functional
[40] = test system: Staphylococcus aureus; assay: Antibacterial activity against community acquired methicillin-resistant Staphylococcus aureus BAA 1747 assessed as zone of inhibition by disc diffusion method; format: functional

SMILES | MIC [1] [µM] | diameter of the inhibition zone (DIZ) [3] [mm] | diameter of the inhibition zone (DIZ) [4] [mm] | diameter of the inhibition zone (DIZ) [5] [mm] | MBC [6] [µM] | MIC [7] [µM] | diameter of the inhibition zone (DIZ) [8] [mm] | MBC [9] [µM] | MIC [10] [µM] | diameter of the inhibition zone (DIZ) [11] [mm] | Ratio [12] | diameter of the inhibition zone (DIZ) [13] [mm] | MBC [14] [µM] | MIC50 [15] [µM] | MIC90 [15] [µM] | MIC [16] [µM] | MIC [17] [µM] | diameter of the inhibition zone (DIZ) [18] [mm] | diameter of the inhibition zone (DIZ) [19] [mm] | MIC [20] [µM] | other results
CCCCCCCSSc1ccccn1 | 25 (≈ 6.04 µg/mL) | 0 | 46 | 10 | > 50 | 12.5 (≈ 3.02 µg/mL) | 0 | > 50 | 12.5 | 0 | 8 | 0 | > 50 | 12.5 (≈ 3.02 µg/mL) | 12.5 (≈ 3.02 µg/mL) | 50 | 12.5 (≈ 3.02 µg/mL) | 10 | >50 | 3.13 (≈ 0.756 µg/mL) | Ratio [2]: >8; MBC [21]: 25 µM (≈ 6.04 µg/mL); MIC [22]: 25 µM; MIC [23]: 6.25 µM (≈ 1.51 µg/mL); Ratio [24]: >8; diameter of the inhibition zone (DIZ) [25]: >50 mm; diameter of the inhibition zone (DIZ) [26]: 50 mm; MIC50 [27]: 6.25 µM (≈ 1.51 µg/mL); MIC90 [27]: 12.5 µM (≈ 3.02 µg/mL); diameter of the inhibition zone (DIZ) [28]: 0 mm; MIC [29]: 25 µM; diameter of the inhibition zone (DIZ) [30]: 0 mm; MIC [31]: 6.25 µM (≈ 1.51 µg/mL); Ratio [32]: >4; Ratio [33]: >4; MBC [34]: > 50 µM
Oc1cc(Cl)ccc1Oc1ccc(Cl)cc1Cl |  |  |  |  |  |  |  |  |  |  |  |  |  |  |  |  |  |  |  |  | Activity [35]: Active; Activity [36]: Active
CCCCCCCCCSSc1ccccn1 | 25 (≈ 6.74 µg/mL) | 0 | 22 | 8 | > 50 | 12.5 (≈ 3.37 µg/mL) | 0 | > 50 | 25 | 0 | 16 | 0 | > 50 | 6.25 (≈ 1.68 µg/mL) | 12.5 (≈ 3.37 µg/mL) | 50 | 6.25 (≈ 1.68 µg/mL) | 8 | 20 | 1.56 (≈ 0.42 µg/mL) | diameter of the inhibition zone (DIZ) [37]: 21 mm; diameter of the inhibition zone (DIZ) [38]: 22 mm; MBC [21]: 25 µM (≈ 6.74 µg/mL); MIC [22]: 50 µM; MIC [23]: 12.5 µM (≈ 3.37 µg/mL); diameter of the inhibition zone (DIZ) [25]: 41 mm; diameter of the inhibition zone (DIZ) [39]: 30 mm; diameter of the inhibition zone (DIZ) [40]: 19 mm; diameter of the inhibition zone (DIZ) [26]: 25 mm; MIC50 [27]: 6.25 µM (≈ 1.68 µg/mL); MIC90 [27]: 12.5 µM (≈ 3.37 µg/mL); diameter of the inhibition zone (DIZ) [28]: 0 mm; MIC [29]: 25 µM; diameter of the inhibition zone (DIZ) [30]: 0 mm; MIC [31]: 6.25 µM (≈ 1.68 µg/mL); Ratio [32]: >4; Ratio [33]: >8; MBC [34]: > 50 µM
